Data from ChEMBL document CHEMBL4725355, “Design, Synthesis, and Preclinical Evaluation of 3-Methyl-6-(5-thiophenyl)-1,3-dihydro-imidazo[4,5-b]pyridin-2-ones as Selective GluN2B Negative Allosteric Modulators for the Treatment of Mood Disorders” (J Med Chem, 2020).

Experiments:
[1] = Tmax in Sprague-Dawley rat at 500 mg/kg, po administered via gavage after 24 hrs using nanosuspension formulation by LC-MS/MS analysis; type: ADME, organism-based; settings: in vivo
Outline: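 Single oral gavage of a nanosuspension (API:polymer 4:1), diluted with vehicle on the dosing day, at 100, 250 or 500 mg/kg to male Sprague Dawley rats, 3 per dose. Plasma was sampled from 0.5 to 24 h.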

[2] = Metabolic stability in human liver microsomes assessed as extraction ratio at 1 uM after 5 to 60 mins in presence of NADPH by LC-MS/MS analysis; type: ADME, Microsome; settings: time 5-60 min, read-out: ERH
Outline: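 Human and rat liver microsomes, run in duplicate; stability reported as microsomal extraction ratio.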

[3] = Clearance in Sprague-Dawley rat at 0.5 mg/kg, iv using 1:1 PEG-400/water formulation by LC-MS/MS analysis; type: ADME, organism-based; settings: in vivo
Outline: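 Rat IV/PO PK at 0.5 mg/kg IV and 2.5 mg/kg PO, dosed in 1:1 PEG400/water, n=3.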

Cytochrome P450 2C8 = target: T1, Cytochrome P450 2C8 (Homo sapiens, UniProt P10632); assay: Inhibition of CYP2C8 in human liver microsomes using amodiaquine as substrate measured after 15 mins by LC-MS/MS analysis; type: ADME
T1 sequence (P10632 whole entry): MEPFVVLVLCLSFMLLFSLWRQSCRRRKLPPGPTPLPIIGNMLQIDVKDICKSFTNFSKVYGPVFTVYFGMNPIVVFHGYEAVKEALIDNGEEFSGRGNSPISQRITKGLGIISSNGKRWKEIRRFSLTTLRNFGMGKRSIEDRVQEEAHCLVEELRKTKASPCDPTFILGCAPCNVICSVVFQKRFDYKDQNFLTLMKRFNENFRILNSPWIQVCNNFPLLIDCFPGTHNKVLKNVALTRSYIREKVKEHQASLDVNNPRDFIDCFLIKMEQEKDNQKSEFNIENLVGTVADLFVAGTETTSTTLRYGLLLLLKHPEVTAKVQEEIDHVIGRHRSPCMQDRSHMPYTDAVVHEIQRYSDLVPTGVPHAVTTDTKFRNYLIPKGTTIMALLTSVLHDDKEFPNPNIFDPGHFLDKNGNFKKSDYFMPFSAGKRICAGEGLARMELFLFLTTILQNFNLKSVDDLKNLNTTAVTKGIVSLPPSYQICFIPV
Outline: (§1)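 Human liver microsomes incubated with isoform-specific probe substrates and the test compound at concentrations up to 20 µM. IC50 derived from inhibition of metabolite formation; mean of two independent experiments, with known specific inhibitors as positive controls.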

[4] = Tmax in Sprague-Dawley rat brain at 3 mg/kg, po by LC-MS/MS analysis; type: ADME, organism-based
Outline: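 Rats dosed orally at 3 mg/kg in 20% HP-β-CD. Brain concentrations were measured over a 6 h time course (0.5, 2, 6 h) alongside ex vivo GluN2B occupancy, n=2.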

[5] = Cmax in Sprague-Dawley rat at 500 mg/kg, po administered via gavage after 24 hrs using nanosuspension formulation by LC-MS/MS analysis; type: ADME, organism-based; parameters: route oral, time 24 hrs, dose 500 mg/kg; settings: in vivo
Outline: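 Single oral gavage dose to male Sprague Dawley rats, 3 per dose level. Vehicles were a standard suspension in 5% HPMC (125, 250, 500 or 1000 mg/kg) or a nanosuspension (API:polymer 4:1), with stock diluted in vehicle on the day of dosing (100, 250 or 500 mg/kg). Blood was sampled at time points from 0.5 to 24 h.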

[6] = Intrinsic clearance in dog liver microsomes at 1 uM after 5 to 60 mins in presence of NADPH by LC-MS/MS analysis; type: ADME, Canis lupus familiaris, Microsome; settings: time 5-60 min, read-out: CLH
[7] = Half life in mouse at 0.5 mg/kg, iv by LC-MS/MS analysis; type: ADME, organism-based; settings: in vivo
[8] = (§2) Ratio of Cmax in Sprague-Dawley rat at 500 mg/kg, po administered via gavage after 24 hrs using nanosuspension formulation by LC-MS/MS analysis to EC70 for ex vivo receptor occupancy at GluN2B in po dosed Sprague-Dawley rat assessed as 3-[3H] 1-(azetidin-1-yl)-2-[6-(4-fluoro-3-methyl-phenyl)pyrrolo[3,2-b]pyridin-1-yl]-ethanone labelling; type: ADME, organism-based
[9] = Cmax in Sprague-Dawley rat brain at 3 mg/kg, po after 2 hrs by LC-MS/MS analysis; type: ADME, organism-based; parameters: route oral, dose 3 mg/kg, time 2 hrs
Outline: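 Oral dose of 3 mg/kg in 20% HP-β-CD to rats. Brain concentration was measured alongside ex vivo GluN2B occupancy over a 6 h time course (0.5, 2 and 6 h), n=2.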

[10] = Tmax in Sprague-Dawley rat at 1000 mg/kg, po administered via gavage after 24 hrs using HPMC formulation by LC-MS/MS analysis; type: ADME, organism-based; settings: in vivo
Outline: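 Single oral gavage of a 5% HPMC suspension at 125, 250, 500 or 1000 mg/kg to male Sprague Dawley rats, 3 per group. Plasma was sampled at 6 time points from 0.5 to 24 h.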

[11] = Drug level in Sprague-Dawley rat brain hippocampus at 0.03 mg/kg, iv after 60 min by LC-MS/MS analysis; type: ADME, organism-based; settings: read-out: Drug uptake
Outline: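 Single i.v. dose of 0.03 mg/kg in 50% (w/v) PEG/water, pH 7.4; rats n=3 per group, killed at 5, 10, 30, 60 and 120 min. Cerebellum, cortex, striatum and hippocampus dissected, weighed and homogenized; drug quantified by LC-MS/MS and normalized to tissue weight. P<0.05 taken as significant versus cerebellum.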

Cytochrome P450 2C9 = Cytochrome P450 2C9 (Homo sapiens, UniProt P11712); assay: Inhibition of CYP2C9 in human liver microsomes using tolbutamide as substrate measured after 15 mins by LC-MS/MS analysis; type: ADME; outline: as §1
[12] = Oral bioavailability in monkey at 0.5 mg/kg by LC-MS/MS analysis; type: ADME, organism-based, Macaca mulatta; settings: rhesus monkey, in vivo
[13] = as §2, with “100” for “500”; type: ADME, organism-based
[14] = Protein binding in rat plasma assessed as unbound fraction at 0.5 uM after 6 hrs by equilibrium dialysis method; type: ADME, cell-free
Cytochrome P450 1A2 = target: T2, Cytochrome P450 1A2 (Homo sapiens, UniProt P05177); assay: Inhibition of CYP1A2 in human liver microsomes using phenacetin as substrate measured after 15 mins by LC-MS/MS analysis; type: ADME; outline: as §1
T2 sequence (P05177 whole entry): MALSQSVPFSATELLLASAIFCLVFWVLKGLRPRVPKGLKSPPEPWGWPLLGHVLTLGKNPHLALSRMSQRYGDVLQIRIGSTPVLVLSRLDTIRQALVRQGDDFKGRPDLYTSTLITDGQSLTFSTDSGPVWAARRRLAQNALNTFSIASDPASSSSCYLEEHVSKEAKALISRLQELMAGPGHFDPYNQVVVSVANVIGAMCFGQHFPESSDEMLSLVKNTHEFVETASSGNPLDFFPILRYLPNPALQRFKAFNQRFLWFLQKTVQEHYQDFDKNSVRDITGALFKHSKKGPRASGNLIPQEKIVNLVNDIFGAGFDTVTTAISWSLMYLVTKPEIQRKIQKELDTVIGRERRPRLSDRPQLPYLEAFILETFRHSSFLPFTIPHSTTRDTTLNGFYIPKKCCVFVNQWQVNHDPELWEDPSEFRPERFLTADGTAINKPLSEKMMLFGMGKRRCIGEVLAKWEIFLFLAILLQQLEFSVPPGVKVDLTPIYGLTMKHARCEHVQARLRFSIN

Chain of Cytochrome P450 2C9 (P11712 whole entry): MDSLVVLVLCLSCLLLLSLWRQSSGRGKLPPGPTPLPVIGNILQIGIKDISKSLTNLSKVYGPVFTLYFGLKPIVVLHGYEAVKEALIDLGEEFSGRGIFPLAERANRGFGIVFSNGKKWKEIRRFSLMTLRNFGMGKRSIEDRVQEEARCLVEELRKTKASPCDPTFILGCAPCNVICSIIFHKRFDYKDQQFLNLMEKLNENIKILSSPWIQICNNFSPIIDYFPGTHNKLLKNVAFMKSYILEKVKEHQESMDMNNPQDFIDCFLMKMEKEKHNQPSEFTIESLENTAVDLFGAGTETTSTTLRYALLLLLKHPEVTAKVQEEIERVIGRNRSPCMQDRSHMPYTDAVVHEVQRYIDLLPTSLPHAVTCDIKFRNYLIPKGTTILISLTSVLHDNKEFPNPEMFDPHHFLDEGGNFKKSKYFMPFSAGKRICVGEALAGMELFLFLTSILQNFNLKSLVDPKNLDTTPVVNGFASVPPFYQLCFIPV

In the case of `Cn1c(=O)n(CC(=O)N2CCC2)c2cc(-c3ccc(C(F)(F)F)s3)cnc21`, the Tmax [1] is reported as 3.3 h, the hepatic extraction ratio at 1 µM [2] is reported as < 0.3 and the clearance [3] is reported as 30 mL/min/kg. The IC50 (Cytochrome P450 2C8) was > 50 µM, the Tmax [4] was 0.5 h and the Cmax [5] was 18300 ng/mL. It also gave a microsomal CLint at 1 µM [6] of 14.7 µL/min/mg, a half-life [7] of 0.9 h and a Ratio [8] of 26. The Cmax [9] was 765 ng/g, the Tmax [10] was 2.3 h and the concentration at 1 h [11] was 20.9 ng/mL. For the same molecule, the IC50 (Cytochrome P450 2C9) was > 50 µM, the bioavailability [12] was 41% and the Ratio [13] was 13. For the same molecule, the fraction unbound at 6 h, 0.5 µM [14] was 0.053 and the IC50 (Cytochrome P450 1A2) was > 50 µM.
